CXCR6 block: inhibitors of human CXCR6 receptor; hit rate 0.36% among 360,000; O00574; inhibition, % at 20 µM; CHO-K1 PathHunter CXCR6 beta-arrestin, luminescence; in the data active = inhibition above about 34%, passing the limit was not always enough;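 note: antagonist mode with CXCL16 agonist at 10 nM final; 0% = 10 nM CXCL16 with DMSO and 100% = unstimulated wells without agonist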
Target sequence (O00574 whole entry, looked up): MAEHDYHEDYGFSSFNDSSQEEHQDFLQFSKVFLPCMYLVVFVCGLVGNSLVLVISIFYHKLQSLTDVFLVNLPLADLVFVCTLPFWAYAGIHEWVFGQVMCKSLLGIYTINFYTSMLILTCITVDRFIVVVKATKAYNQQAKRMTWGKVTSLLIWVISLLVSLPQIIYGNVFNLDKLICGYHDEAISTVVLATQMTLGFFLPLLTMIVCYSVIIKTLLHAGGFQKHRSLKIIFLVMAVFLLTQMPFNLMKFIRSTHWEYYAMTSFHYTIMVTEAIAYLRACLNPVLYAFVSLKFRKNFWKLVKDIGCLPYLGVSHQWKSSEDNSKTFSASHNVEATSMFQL
APJ agonist: APJ receptor agonism | P35414 | CHO-K1 APJ PathHunter beta-arrestin, luminescence; 0% DMSO wells, 100% apelin | activation, % at 20 µM | hit rate 0.11% among 330,000 | AID 2520;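 active = activation more than six SD over the plate average, tested at 20 µM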;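 note: 0% = DMSO alone and 100% = apelin-13 at 10 nM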
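Material: engineered CHO-K1 APJ arrestin reporter cells; amount: 1000 CHO-K1 reporter cells seeded per well; incubation: compound stimulation 90 min at 25 °C, detection 60 min; signal: luminescent beta-gal fragment complementation, chemiluminescent substrate; read-out basis: APJ agonist activity; controls: DMSO-only wells as negative, 10 nM Apelin-13 as positive control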
APJ antagonist: APJ receptor antagonism | hit rate 0.32% among 330,000 | inhibition, % at 20 µM | AID 2521 | P35414 | CHO-K1 APJ beta-arrestin complementation, luminescence;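 active = inhibition above about 40% at 20 µM, limit read from the data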;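 note: cells challenged with 10 nM apelin-13 agonist together with compound; plate controls were apelin-13 plus DMSO wells for no effect and DMSO wells lacking apelin-13 for full effect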
GAA850 FXN act: increases GAA850 frataxin promoter reporter activity | HEK293 lucGAA850 FXN promoter luciferase reporter, 24 h; percent of 10 µM SAHA response | activation, % at 6 µM | hit rate 0.56% among 360,000;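 active = activation above the average of all compounds screened plus 3 SD, cutoff fixed separately per campaign, cut at about 7.5% in these data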;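 note: 0% = DMSO wells and 100% = 10 µM SAHA wells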
CCR6 antagonist: antagonists of human CCR6 receptor. hit rate 0.49% among 340,000. inhibition, % at 20 µM. CHO-K1 CCR6 PathHunter beta-arrestin, luminescence, CCL20-stimulated. P51684;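 active = compounds whose inhibition of the agonist-driven luminescence signal at 20 µM reaches about 50%, limit read from the data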;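 note: cells stimulated with CCL20 at 14 nM final; plate controls were DMSO with CCL20 for no effect and DMSO without agonist for full effect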
Target sequence (P51684 whole entry, looked up): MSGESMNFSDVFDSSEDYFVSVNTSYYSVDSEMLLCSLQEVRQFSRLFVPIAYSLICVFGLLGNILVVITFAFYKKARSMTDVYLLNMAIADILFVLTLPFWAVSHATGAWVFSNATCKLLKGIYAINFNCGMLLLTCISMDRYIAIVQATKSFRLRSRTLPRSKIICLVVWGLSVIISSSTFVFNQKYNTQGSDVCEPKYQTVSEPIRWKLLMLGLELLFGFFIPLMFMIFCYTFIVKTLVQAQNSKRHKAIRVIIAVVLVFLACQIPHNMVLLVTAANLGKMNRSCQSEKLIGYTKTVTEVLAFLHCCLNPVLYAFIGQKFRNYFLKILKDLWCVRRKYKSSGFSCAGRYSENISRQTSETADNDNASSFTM
EBI2 block: blocks human EBI2 receptor beta-arrestin signaling; EBI2 beta-arrestin recruitment, luminescence, 7a,25-OHC stimulated; inhibition, % at 5 µM; hit rate 0.81% among 360,000; AID 651636; in the data active = inhibition above about 38%;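 note: enzyme fragment complementation signal reports receptor beta-arrestin coupling in cells; 0% = agonist plus DMSO wells and 100% = wells without agonist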
GAA30 FXN cntr: GAA30 FXN promoter activation counter-screen; shares compounds with GAA850 FXN act; HEK293 lucGAA30 FXN promoter luciferase, 24 h; DMSO = 0%, 5 µM ipriflavone = 100%; activation, % at 6 µM; hit rate 66% among 1,900; AID 588350;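 active = mean activation above the mean of solvent-only control wells plus 3 SD, cut at about 22% in these data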;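 note: counterscreen of GAA850 promoter hits where activity marks nonselective or luminescence artifacts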
FXN GAA850 conf: GAA850 FXN promoter activation confirmation | hit rate 86% among 1,900 | shares compounds with GAA850 FXN act | activation, % at 6 µM | HEK293 lucGAA850 FXN promoter luciferase reporter, 24 h; 100% = activation by SAHA;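 active = mean activation above a set limit taken from the primary screen, cut at about 8% in these data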;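 note: 0% = DMSO wells and 100% = 10 µM SAHA wells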
CXCR6 antag conf: CXCR6 antagonism confirmation, single concentration; inhibition, % at 20 µM; AID 602409; CHO-K1 CXCR6 PathHunter beta-arrestin, luminescence; hit rate 65% among 700; shares compounds with CXCR6 block;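 active = mean inhibition over four retests above 40%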;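 note: receptor stimulated with 10 nM CXCL16 agonist; beta-galactosidase fragment complementation upon beta-arrestin recruitment to receptor; plate controls were CXCL16 plus DMSO for no effect and DMSO without CXCL16 for full effect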
EBI2 conf: EBI2 (human) antagonism, single concentration confirmation; shares compounds with EBI2 block; EBI2 beta-arrestin luminescence, 7a,25-OHC antagonism; inhibition, % at 5 µM; hit rate 29% among 2,400;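 active = inhibition of at least 50%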
EBI2 ag: EBI2 agonism counter-screen; 2,400 tested, under 10 active; AID 652000; shares compounds with EBI2 block; activation, % at 5 µM; EBI2-expressing cells, agonist mode, luminescence, 60 min; 0% vehicle, 100% 7α,25-dihydroxycholesterol control;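 active = activation of at least 50%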
bGal cs: counter-screen for EBI2 antagonists: E. coli beta-galactosidase inhibition | inhibition, % at 5 µM | shares compounds with EBI2 block | hit rate 1% among 2,400 | purified beta-galactosidase, luminescent Galacton Star, 15 min;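 active = replicate-average signal at least 3 plate SD below neutral wells, shown as high inhibition, flagging enzyme-inhibiting false positives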;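 note: 0% = DMSO wells with enzyme and 100% = wells lacking enzyme; higher means stronger loss of beta-gal luminescence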
Numbers without * were called inactive; x = no result shown. The list is not random: actives were taken first. Their share in the collection is about 2%.

SMILES	CXCR6 block	APJ agonist	APJ antagonist	GAA850 FXN act	CCR6 antagonist	EBI2 block	CXCR6 antag conf	others
C/C(=N\NC(=O)COc1ccc(C(C)(C)C)cc1)c1ccc(-n2ccnc2)cc1	73*	-1	-31	8.5*	-2	12	6	GAA30 FXN cntr=94*;FXN GAA850 conf=22*
Cc1cc(C)n(C(C[N+](=O)[O-])c2ccc(Cl)cc2)n1 (centres undefined)	44*	4	-1	2	20	-8	19
C=C1CCN([C@@H](Cc2ccccc2)C(=O)NCCC(C)C)S(=O)(=O)c2ccccc21	41*	-2	-34	8.0*	24	28	42*	GAA30 FXN cntr=12;FXN GAA850 conf=6
COc1ccc(-c2nn(C)c(=O)c3ccccc23)cc1NC(=O)Cn1nc(C)c2ccccc2c1=O	37*	-10	37	0	66*	12	47*
COc1ccc(C(CNC(=O)Cc2cccs2)N(C)C)cc1 (centres undefined)	5	3	-13	1	6	-1	x
CCCCNC(=O)C(NC(=O)c1cccnc1)C(=O)c1ccccc1 (centres undefined)	2	x	x	x	x	-5	x
CCc1nc2ccc(C(=O)NCCOc3ccc(OC)cc3)cn2c1N(CC)Cc1ccc(OC)c(OC)c1	1	x	x	8.4*	x	58*	x	GAA30 FXN cntr=5;FXN GAA850 conf=4;EBI2 conf=38;EBI2 ag=-2;bGal cs=-9
C/C(=N\NC(=O)C(c1ccccc1)c1ccccc1)c1ccccn1	86*	-14	75*	9.6*	105*	28	108*	GAA30 FXN cntr=-119;FXN GAA850 conf=-35
COc1ccc(C(=O)NC(=S)Nc2ccc([N+](=O)[O-])cc2C)cc1OC	50*	-10	34	2	68*	14	55*
O=C1/C(=C/c2cccc(O)c2)SC(=S)N1CC1CCCO1 (centres undefined)	6	-4	8	1	7	-7	x
O=C1C=CC2C3C(=O)N(c4ccccc4)C(=O)C3C1N2Cc1ccccc1 (centres undefined)	51*	x	x	6	59*	21	45*
CC(=O)Nc1ccc2c(c1)Cc1cc(N3C(=O)C=CC3=O)ccc1-2	99*	x	x	11*	115*	25	72*	GAA30 FXN cntr=-85;FXN GAA850 conf=-6
CC[C@@]12C(=O)N(c3ccc(C)cc3)C(=O)N1[C@H](c1ccc(Br)cc1)[C@@H]1C(=O)N(C(C)(C)C)C(=O)[C@@H]12	-3	3	-2	13*	10	-6	x	GAA30 FXN cntr=28*;FXN GAA850 conf=10*
S=c1[nH]nc(-c2cc(-c3ccccc3)n[nH]2)n1/N=C/C(Br)=C/c1ccccc1	4	-2	3	12*	13	52*	x	GAA30 FXN cntr=-42;FXN GAA850 conf=26*;EBI2 conf=48;EBI2 ag=0;bGal cs=8
CN(c1ccccc1)c1ccc(/C=C/[N+](=O)[O-])cc1	71*	x	x	16*	x	7	63*	GAA30 FXN cntr=-111;FXN GAA850 conf=-21
O=c1cc(CN(Cc2ccccc2)Cc2ccccc2)c2c(ccc3ccccc32)o1	7	x	x	x	x	23	x
CC1=C(CC/C(C)=N/NC(N)=S)C(C)(C)CCC1	46*	-4	22	-2	19	29	15
Cc1onc(-c2ccccc2Cl)c1C(=O)NCc1nnnn1-c1ccc(F)cc1	5	0	6	-1	3	1	x
Fc1ccc(CNC(=S)Nc2ccccc2Cl)cc1	47*	-1	-4	1	-7	-10	9
Cc1cc(Cl)c2oc(C(=O)N3CCN(C(=O)c4ccco4)CC3)c(C)c2c1	1	3	-42	9.8*	8	44*	x	GAA30 FXN cntr=114*;FXN GAA850 conf=40*;EBI2 conf=20;EBI2 ag=-2;bGal cs=-7
O=C1CN(C(=O)c2cccc([N+](=O)[O-])c2)CC(=O)N1	0	3	7	1	5	-11	x
CN(C)C(=O)c1ccc(NC(=O)c2cccc(-n3cnnn3)c2)cc1	4	x	x	1	x	-1	x
CCOC(=O)/C=c1/s/c(=C/c2ccc3cc(OC)ccc3c2)c(=O)n1CC(=O)NCc1ccc2c(c1)OCO2	0	x	x	3	2	10	x
Cc1cccc2c1-c1sc(C(=O)N3CCc4ccccc4C3)cc1CO2	-2	-2	2	0	9	11	x
COc1ccccc1Cc1c(-c2ccc(OC)c(OC)c2)nc2cc(C)c(Br)c(C)n12	10	x	x	x	x	14	x
SMILES	CXCR6 block	APJ agonist	APJ antagonist	GAA850 FXN act	CCR6 antagonist	EBI2 block	CXCR6 antag conf	others
O=C1C(=C(I)I)c2ccccc2-c2ccccc21	43*	x	x	-14	x	-21	39
Cn1cnc([N+](=O)[O-])c1S(=O)(=O)Oc1ccccc1	42*	x	x	0	49	11	60*
N#Cc1c(SCC(N)=O)nsc1SCc1ccccc1Cl	83*	-4	1	2	18	-8	0
Cc1cccc2c(N)c3c(nc12)CCCC3 (tested in a mixture with another compound)	2	x	x	2	12	-14	x
CCN(c1ccccc1C(=O)O)S(=O)(=O)c1ccc2[nH]c(=O)[nH]c2c1	39*	1	9	-1	7	-13	1
COc1ccc2nc3n(c(=O)c2c1)-c1cc2ccccc2cc1C(=O)NC3Cc1ccc(O)cc1 (centres undefined)	8	x	x	-11	x	15	x
CCCC(C)Sc1nc2c([nH]1)c(=S)n(C)c(=O)n2C (centres undefined)	42*	x	x	10*	40	2	16	GAA30 FXN cntr=15;FXN GAA850 conf=18*
CC1=CC(=O)C=C(C)C1=NOS(=O)(=O)c1ccccc1	18	x	x	-2	-15	-7	x
CCOC(=O)C1(C)CCN1C(=O)c1cc2ccccc2s1 (centres undefined)	-1	x	x	1	x	4	x
COC(=O)[C@@]12C[C@@H](CC(=O)N3CCC(c4ccccc4)CC3)C(=O)N(Cc3ccc4c(c3)OCO4)C1=CCC(C)(C)C2	x	x	x	x	x	21	x
C[C@H](NS(=O)(=O)c1ccc(Cl)cc1)C(=O)OCC(=O)NCCc1ccc(S(N)(=O)=O)cc1	10	x	x	1	-10	-1	x

Assay outcomes from PubChem.
